Screening data deposited in PubChem BioAssay by several laboratories.
Shown are actives, neighbours in structure and some others; about 2.7% of the full set was active somewhere.
PLK1 PBD inh = Plk1 polo box domain binding inhibitors, primary screen, biochemical, fluorescence polarization; Serine/threonine-protein kinase PLK1 (Homo sapiens), P53350; Plk1 PBD phosphopeptide binding; inhibition, %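 (tested at about 20 µM)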; 97,000 tested, 0.13% active; in the data active = inhibition above about 34%, passing the limit was not always enough
Target sequence (P53350 whole entry, looked up, the tested form may be a part): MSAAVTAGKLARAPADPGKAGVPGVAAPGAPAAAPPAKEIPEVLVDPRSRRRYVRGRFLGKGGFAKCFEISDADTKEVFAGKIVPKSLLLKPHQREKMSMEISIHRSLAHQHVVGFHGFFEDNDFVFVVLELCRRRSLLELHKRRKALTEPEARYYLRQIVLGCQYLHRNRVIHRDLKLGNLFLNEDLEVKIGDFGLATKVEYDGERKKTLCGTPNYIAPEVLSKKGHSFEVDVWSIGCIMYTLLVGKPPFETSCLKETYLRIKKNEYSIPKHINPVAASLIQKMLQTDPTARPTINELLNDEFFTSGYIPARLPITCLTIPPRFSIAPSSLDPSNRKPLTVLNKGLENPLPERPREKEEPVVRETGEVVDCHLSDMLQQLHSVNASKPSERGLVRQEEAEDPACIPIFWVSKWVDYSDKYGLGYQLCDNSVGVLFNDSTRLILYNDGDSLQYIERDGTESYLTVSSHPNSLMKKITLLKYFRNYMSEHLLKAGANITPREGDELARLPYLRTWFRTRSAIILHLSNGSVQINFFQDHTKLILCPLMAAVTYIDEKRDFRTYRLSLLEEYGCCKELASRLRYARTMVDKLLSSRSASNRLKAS
PTPN22 act = LYP phosphatase activators, primary screen, biochemical, DiFMUP fluorescence, 2 µM. Tyrosine-protein phosphatase non-receptor type 22 (Homo sapiens), Q9Y2R2. recombinant LYP; 0 = plate median, 100 = signal doubled. activation, % at 2 µM. 96,000 tested, 0.11% active;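 active = activation at 2 µM above a set limit, the mean plus 5 SD, cut at about 37% in these data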
PLAP activator = PLAP enzyme activators, biochemical, luminescence, HTS; Alkaline phosphatase, placental type (Homo sapiens), P05187; purified PLAP enzyme, luminescent substrate read-out; hits give high values; activation fold at 20 µM; 96,000 tested, 1.2% active; in the data active = activation fold above about 2
PLK1 kinase inh = human PLK1 kinase inhibitors, primary screen, biochemical, TR-FRET. recombinant PLK1 kinase, TR-FRET peptide phosphorylation. inhibition, % at 10 µM. 97,000 tested, 0.53% active;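 active = inhibition of 50% or more in the single-concentration screen; inactive = inhibition below 50%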
HIV Rev-RRE inh = HIV-1 Rev-RRE binding inhibitors, primary screen, biochemical, FRET, protein-RNA interaction; P05866; Rev peptide-RRE RNA binding; inhibition, % at 8 µM; 97,000 tested, 0.79% active;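 active = inhibition above the screen-wide mean plus 3 SD, cut at about 35% in these data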
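Test system – labelled RRE RNA duplex and labelled Rev peptide · Reagent – labelled Rev peptide · Doses – one concentration, 8 µM nominal · Incubation – 5 + 15 min at 25 °C · Signal – FRET fluorescence readout · Read-out basis – % inhibition of FRET ratio versus controls · Control set – DMSO wells as 0% and neomycin B wells as 100% inhibition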
PTPN22 inh 2 = PTPN22 phosphatase inhibitors, primary screen, biochemical, DiFMUP fluorescence, 2 µM; recombinant LYP catalytic domain; Tyrosine-protein phosphatase non-receptor type 22 (Homo sapiens), Q9Y2R2; inhibition, % at 2 µM; 96,000 tested, 0.21% active;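 active = inhibition at 2 µM at or above a set limit, the screen mean plus 3 SD, cut at about 24% in these data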
A number is an active result; . = inactive; / = no result shown; [ ] = another dose, or the depositor's remark.

SMILES	PLK1 PBD inh	PTPN22 act	PLAP activator	PLK1 kinase inh	HIV Rev-RRE inh	PTPN22 inh 2
O=C(CC(c1ccccc1)c1ccccc1)Nc1ncn[nH]1	.	.	2.9	.	.	.
O=C(N/N=C/c1cccc(Cl)c1Cl)Nc1ccccc1	.	.	/	.	.	.
O=C1NC(=S)N/C1=C/c1cccc([N+](=O)[O-])c1O	.	.	.	.	69	.
Cc1ccc2oc(Nc3nc(C)cc(C)n3)nc2c1	.	.	2.8	.	.	.
CCCNc1ncnc2nc[nH]c12	/	/	.	/	/	/
CC(C)NC(=O)c1ccc(-c2cc(C(F)(F)F)ccc2Cl)o1	.	.	.	.	.	.
CSc1nnc(C)c(/C=C/Nc2ccc(F)cc2)n1	.	.	.	.	89[fluorescence artefact?]	.
CCSc1nc2cc(C(=O)OC)ccc2c(=O)n1CC	.	.	/	.	.	.
CC(C)OC(=O)c1c2nc3ccccc3nc2n2c1[nH]c(=O)c1ccccc12	.	.	.	.	69	.
O=C(CCN1C(=O)/C(=C/c2cccc(Br)c2)SC1=S)NNC(=O)c1cccnc1	.	.	2.2	.	.	.
O=C1NC(=S)N/C1=C/c1cc([N+](=O)[O-])ccc1O	.	.	.	.	111[fluorescence artefact?]	.
O=C(Oc1c(Cl)cc(Cl)c2cccnc12)c1ccco1	.	.	2.1	.	.	.
COc1ccccc1NC(=O)C(=O)NNC(=O)c1ccco1	.	.	2.2	.	.	.
O=C(Nc1ccc2c(c1)OCCO2)C1CCN(S(=O)(=O)c2cccc3nsnc23)CC1	.	.	.	.	.	.
O=C1C(=O)N(CCN2CCCCC2)c2ccccc21	.	.	/	53	.	.
Clc1ccc(Cn2c(-c3cccnc3Cl)nc3ccccc32)cc1	.	.	.	.	.	.
CC(C)OC(=O)CN1C(=O)S/C(=C/c2ccc(N3CCCCC3)o2)C1=O	.	.	.	.	136[fluorescence artefact?]	.
CCN1C(=O)C(O)(CC(=O)/C=C/C=C/c2ccccc2)c2ccccc21 (stereo not given)	.	.	.	.	.	.
O=C(CC(c1ccccc1)c1ccccc1)Nc1ccc(Cl)cn1	.	.	.	.	.	.
O=C(CSCc1ccc(Br)cc1)N1CCOCC1	.	.	.	.	.	.
COc1ccc(-c2cc(C(F)(F)F)n3nc(C(=O)Nc4cc(C)on4)cc3n2)cc1OC	.	.	.	.	.	.
COc1cc(C(=O)Oc2c(CN3CCOCC3)cc(Cl)c3cccnc23)cc(OC)c1OC	.	.	2	.	.	.
COc1ccc(C(=O)Oc2c(CN3CCOCC3)cc(Cl)c3cccnc23)cc1	.	.	2	.	.	.
COc1ccc2nc(SCC(=O)Nc3cc(C)on3)[nH]c2c1	.	.	2.2	.	.	.
CCc1nnc(NC(=O)CN2CCC(O)(c3ccccc3OC)CC2)s1	.	.	.	.	.	.
SMILES	PLK1 PBD inh	PTPN22 act	PLAP activator	PLK1 kinase inh	HIV Rev-RRE inh	PTPN22 inh 2
CSc1nnc(C)c(/C=C/Nc2ccc(Cl)cc2)n1	.	.	.	.	42	.
Cc1cccc(CNC(=O)c2ccccc2N)c1	.	.	.	.	.	.
COc1ccc(N(CN2C(=O)C3C4C=CC(C4)C3C2=O)C(=O)c2ccco2)cc1 (stereo not given)	52	.	/	.	.	.
CCOCCn1c(CN(Cc2ccccc2)Cc2ccccc2)nc2c1c(=O)[nH]c(=O)n2C	.	.	.	.	.	.
CCC(C)N(C(=O)C(F)(F)F)C(C(=O)NC1CCCCC1)c1ccncc1 (stereo not given)	.	.	/	.	.	.
N#C/C(=C\c1cc(Cl)ccc1O)C(=O)NC1CCCCC1	.	.	.	.	.	.
Cc1cc(C)n(-c2cc(=O)n(C)c(=O)n2C)n1	.	.	.	.	.	.
